# High-throughput results deposited in PubChem by Johns Hopkins Ion Channel Center.
# Shown are actives, neighbours in structure and some others; about 3.7% of the full set was active somewhere.
# KCNQ1 pot: potentiators or activators of KCNQ1 channel, primary screen, cell-based, thallium flux, high-throughput; 0.35% of 310,000 active; B-score at 10 µM; CHO-K1 KCNQ1, thallium flux FluxOR fluorescence; stronger effect = higher value; Potassium voltage-gated channel subfamily KQT member 1 (Homo sapiens), P51787;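 active = fluorescence ratio B-score, a plate-corrected score, at least three library SD, with initial intensity B-score within 5 SD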
#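 Material: CHO-K1 cells stably expressing KCNQ1. Medium: assay buffer for compound exposure, DMSO matched across wells. Reagent: K+/Tl+ depolarizing stimulus. Compound dosing: single-concentration screen. Times: 37 °C overnight plating, 90-min dark dye load, 20-min compound pretreatment. Technique: FluxOR Tl+ flux fluorescence.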
# KCNK3 inh: human KCNK3 channel inhibitors, primary screen, CHO cells, FluxOR thallium flux, B-score. 0.84% of 340,000 active. FluxOR fluorescence; stronger effect = lower value. Potassium channel subfamily K member 3 (Homo sapiens), O14649. AID 602410, 2012. B-score at 10 µM;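 active = B-score under library mean minus 4 SD, starting fluorescence ratio at most library mean plus 5 SD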;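 note: more negative B-score means stronger inhibition of thallium flux through KCNK3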
# Target sequence (O14649 whole entry, looked up): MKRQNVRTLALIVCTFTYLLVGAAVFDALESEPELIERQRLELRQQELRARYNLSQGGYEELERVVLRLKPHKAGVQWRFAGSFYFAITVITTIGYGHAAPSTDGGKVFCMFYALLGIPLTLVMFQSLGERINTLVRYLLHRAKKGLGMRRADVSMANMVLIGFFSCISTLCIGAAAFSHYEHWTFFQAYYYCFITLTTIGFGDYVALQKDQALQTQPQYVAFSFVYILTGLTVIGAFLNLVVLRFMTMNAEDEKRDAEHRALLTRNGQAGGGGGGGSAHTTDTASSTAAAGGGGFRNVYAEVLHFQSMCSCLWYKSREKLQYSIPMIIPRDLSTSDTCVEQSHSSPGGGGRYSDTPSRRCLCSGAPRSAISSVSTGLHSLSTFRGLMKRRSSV
# hERG rescue: hERG rescue from dofetilide block, primary screen, cell-based, CHO-hERG, FluxOR thallium flux, dofetilide IC70; Voltage-gated inwardly rectifying potassium channel KCNH2 (Homo sapiens), Q12809; dofetilide IC70 present; activation (rescue from dofetilide block), less the hit threshold, % at 10 µM; 0.51% of 310,000 active; AID 1511, 2009;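 active = activation above the mean of controls blocked by dofetilide plus 5 SD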;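 note: thallium influx through hERG after potassium depolarization seen as dye fluorescence rise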
# Kir21 inh: inhibitors of mouse Kir2.1 inward-rectifier potassium channel | HEK293-Kir2.1, FluxOR thallium flux fluorescence; stronger effect = lower value | 0.85% of 310,000 active | B-score at 10 µM;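 active = fluorescence ratio B-score at or below minus 3 SD of library scores, with starting-brightness B-score within 2 SD, cut at about -4.2 in these data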;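 note: channel flux triggered by added potassium and thallium sulfate stimulus; B-score of peak minus minimum fluorescence over baseline after thallium stimulus; more negative B-score means stronger Kir2.1 block with less thallium influx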
# KCNQ1 inh: inhibitors of human KCNQ1 channel, primary screen, cell-based, thallium flux, high-throughput | 1.3% of 310,000 active | B-score at 10 µM | CHO-K1 KCNQ1, FluxOR thallium flux fluorescence; stronger effect = higher value;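 active = compounds whose thallium flux B-score, printed positive for inhibition, exceeds three library SD while starting fluorescence stays within three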;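 note: channel opened by potassium depolarization with thallium stimulus after 20 min compound exposure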
# KCNK9 inh: KCNK9 potassium channel inhibitors, primary screen, HEK293 cells, thallium flux; Potassium channel subfamily K member 9 (Homo sapiens), Q9NPC2; FluxOR thallium flux fluorescence; stronger effect = lower value; B-score at 10 µM; 1.2% of 310,000 active;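 active = ratio B-score over 3 SD below the library mean, with starting fluorescence within 5 SD of its mean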;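 note: negative B-score means less thallium flux so channel inhibition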
# KCNK9 block conf: KCNK9 potassium channel inhibitors, confirmation, HEK293 cells, thallium flux, duplicate; shares compounds with KCNK9 inh; FluxOR thallium flux fluorescence; inhibition, % at 10 µM; 43% of 4,900 active; AID 492992, 2010;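 active = thallium signal inhibited by more than 5 SD of the compound-free buffer control wells, on both duplicate plates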;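 note: 0% = assay buffer control wells without compound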
# Kir21 sel: mouse Kir2.1 channel inhibition, confirmation, selectivity assay for KCNK9 modulator project, cell-based, HEK293, thallium flux | inhibition, % at 10 µM | 4% of 4,900 active | Kir2.1 cells, FluxOR thallium flux fluorescence | shares compounds with KCNK9 inh;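 active = thallium signal drop more than 5 SD beyond the mean of the no-compound control wells, seen in both duplicate plates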;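 note: signal is fluorescence rise after thallium addition divided by baseline fluorescence; plate controls were assay buffer only for no effect and full block by chlorpromazine control for full effect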
# HEK293 Tl ctr: thallium flux in non-induced HEK293 cells, confirmation, counter-screen for KCNK9 inhibitor project, cell-based, second counter screen, non-induced KCNK9-HEK293 | shares compounds with KCNK9 inh | FluxOR thallium flux | inhibition, % at 10 µM | 40% of 4,900 active;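 active = thallium signal drop beyond 5 SD of the untreated control mean, on both duplicate plates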;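 note: plate controls were buffer only IC0 wells for no effect and SID17386958 at its maximal inhibitory level for full effect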
# Starred values were filed as active, the others as inactive; i = inactive; / = not tested or not shown.
SMILES,KCNQ1 pot,KCNK3 inh,hERG rescue,Kir21 inh,KCNQ1 inh,KCNK9 inh,KCNK9 block conf,Kir21 sel,HEK293 Tl ctr
NC(=S)n1[nH]c(-c2ccc([N+](=O)[O-])cc2)c(N=Nc2cccc(Cl)c2)c1=O,8*,i,-10,-2.1,i,i,i,i,i
C=CCn1c(Cc2ccccc2)nc2c(cnn2-c2ccccc2)c1=O,i,i,-6,1.9,i,i,/,/,/
CCCN(CCC)C(=O)Cn1c(=O)c2ccccc2n2c(=S)sc(-c3ccccc3C)c12,i,i,-1,0.55,i,i,i,i,i
O=C(NCc1ccccc1)[C@]1(C(F)(F)F)C[C@H](CCc2ccccc2)CCCO1,i,i,-8,-1.5,i,i,i,i,i
COc1ccc(/C=N/NC(=O)NC23CC4CC(CC(C4)C2)C3)c(OC)c1,i,i,-3,2.1,i,i,/,/,/
CCCCN(C)Cc1cc(=O)oc2cc3c(cc12)CCCC3,i,i,-3,0.36,i,i,i,i,i
O=C(Nn1c(SCc2cccc([N+](=O)[O-])c2)nc2ccccc2c1=O)c1ccccc1,i,i,-16,-0.33,i,-13*,67%*,i,43%*
Cc1ccc(S(=O)(=O)c2ccc([N+](=O)[O-])o2)cc1,/,i,/,/,/,/,/,/,/
COC(=O)c1sc(-c2ccc(C(C)(C)C)cc2)cc1NC(=O)CCC(=O)O,i,i,-8,0.46,i,i,i,i,i
CCOC(=O)c1c(-c2ccccc2)csc1NC(=O)C1CCCO1 (stereo not given),i,i,-1,0.04,i,i,/,/,/
Fc1cccc(-c2cc3nc4c(c(N5CCC6(CC5)OCCO6)n3n2)CCCC4)c1,i,i,-1,0.57,i,-8.4*,i,i,i
Cc1ccc(S(=O)(=O)N2CCC(C(=O)N3CCC3)CC2)cc1,i,i,-7,-1,i,i,/,/,/
CCc1ccc(NC(=S)N(CCN2CCCCC2)Cc2ccco2)cc1,i,i,-12,-0.31,i,-8.8*,41%*,i,40%*
Cc1cc(C)c2sc(N(CCCN(C)C)C(=O)c3ccc(S(=O)(=O)N(C)C4CCCCC4)cc3)nc2c1,i,i,-26,0.02,i,i,i,i,i
N#CCc1nc(C(c2ccccc2)c2ccccc2)no1,i,i,-10,-1.5,i,i,/,/,/
Cc1cccc(C)c1OCC(O)CN1CCN(c2ccccc2)CC1 (stereo not given),i,i,-16,0.56,i,i,i,i,i
CCCc1nnc(NS(=O)(=O)c2ccc(C)cc2)o1,/,i,/,/,/,/,/,/,/
CCc1nc2ccccc2nc1N1CCN(S(=O)(=O)c2ccccc2)CC1,i,i,-8,1.3,i,i,/,/,/
Cc1ccc(S(=O)(=O)NCCC(=O)NC(C)CCc2ccccc2)cc1 (stereo not given),i,i,-10,-1.3,i,i,/,/,/
